# Source: PubChem BioAssay
# Activity calls are given as the source filed them.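 The calls were made as follows, unless noted: active = GFP response above 150% of the DMSO level; inconclusive = fewer than 70 events counted for a yeast strain; inactive = the rest.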
# What was measured:
# [1] = RPL19A-GFP modulators, yeast TOR pathway, confirmation, cell-based, S. cerevisiae, flow cytometry, cherry picks, mother/daughter gates (AID 2270;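 active = GFP response below 50% of the DMSO control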); conditions: S. cerevisiae RPL19A-GFP strain, 3 h, at 10 µM, stronger effect = lower value, 100 = same GFP as DMSO wells
# [2] = LAP4-GFP expression modulators in yeast, confirmation, cell-based, cherry picks, flow cytometry, mother/daughter gates (AID 2271;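 active = GFP response above 150% of the DMSO control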;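 also: ratio of sample to DMSO plate mean so 100% equals DMSO level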); conditions: S. cerevisiae LAP4-GFP strain, 3 h, at 10 µM, stronger effect = higher value, 100 means same as DMSO control
# In short: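 System – GFP-fusion yeast strain · Amount – 0.2 OD600 cells · Buffer or medium – SC growth medium · Dosing – single test-compound dose, 10 µM final · Schedule – 3 h treatment at 30 °C with rotation · Detection – GFP by flow cytometry · Read-out – per-gate (all, mother, daughter) GFP response vs DMSO · Benchmarks – positive rapamycin (400 ng/mL), negative DMSO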
# [3] = modulators of MEP2-GFP levels in yeast, confirmation, S. cerevisiae, flow cytometry GFP, cherry picks (AID 2272;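 active = GFP response above 150% of the DMSO control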;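 also: ratio of well signal to plate DMSO mean so 100% equals DMSO level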); conditions: S. cerevisiae MEP2-GFP strain, 3 h, at 10 µM, stronger effect = higher value
# [4] = AGP1-GFP expression modulators, hit retest, confirmation, cell-based, flow cytometry, S. cerevisiae, cherry picks (AID 2273);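 also: median GFP channel fluorescence over the whole cell population gate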; conditions: S. cerevisiae AGP1-GFP strain, 3 h, at 10 µM
# [5] = modulators of CIT2-GFP expression in yeast, confirmation, S. cerevisiae, GFP fusion, cherry picks, mother/daughter gates (AID 2274); conditions: S. cerevisiae CIT2-GFP strain, flow cytometry, 3 h, at 10 µM, stronger effect = higher value
# [6] = measured here: daughter cell gate
# [7] = measured here: mother cell gate
# [8] = measured here: daughter cell gate response
# [9] = measured here: mother cell gate response
SMILES,GFP response vs DMSO [1],"GFP response vs DMSO [1, 6] [%]","GFP response vs DMSO [1, 7] [%]",GFP response relative to DMSO [2],"GFP response relative to DMSO [2, 8] [%]","GFP response relative to DMSO [2, 9] [%]",GFP response vs DMSO [3],"GFP response, % of DMSO [4]","GFP response, % of DMSO [5]","GFP response, % of DMSO [5, 6] [%]","GFP response, % of DMSO [5, 7] [%]"
Cc1ccc(NC(=O)c2nc(S(=O)(=O)Cc3ccccc3)ncc2Cl)cc1,92% (inactive),92.5,89.8,141% (inactive),134,140,95.7% (inactive),100% (inactive),90% (inactive),89.9,85.8
Oc1c(C(Nc2nc3ccccc3s2)c2ccco2)ccc2cccnc12 (stereo not drawn),98.9% (inactive),98.7,95.9,149% (inactive),132,145,112% (inactive),97.7% (inactive),100% (inactive),103,94.9
O=[N+]([O-])c1ccc(Sc2ccc(Cl)c(Cl)c2)nc1,97.1% (inactive),96.1,96.9,98.9% (inactive),102,100,103% (inactive),101% (inactive),98.6% (inactive),99.3,99.3
CCOc1ccc(/C=C2\N=C(c3cccs3)OC2=O)cc1OC,95% (inactive),95.2,93.9,98.2% (inactive),97.5,99.4,101% (inactive),94.5% (inactive),97.3% (inactive),95.6,98.1
COc1cc(/C=C2\C(=O)ON=C2c2ccc(Cl)cc2)ccc1O,105% (inactive),106,99.4,126% (inactive),122,128,102% (inactive),100% (inactive),108% (inactive),114,99.8
Cc1cccc(/C=C/c2onc(C)c2[N+](=O)[O-])n1,99.9% (inactive),99.5,96.6,146% (inactive),137,147,100% (inactive),94.3% (inactive),87.4% (inactive),91.5,82.6
O=C(Oc1oc(-c2ccco2)nc1C=Nc1ccccc1)c1ccco1,104% (inactive),106,102,160% (active),147,175,107% (inactive),91.2% (inactive),104% (inactive),108,101
Cc1cc(C)nc(/N=C(\N)N2CCCCCC2)n1,99.3% (inactive),100,100,103% (inactive),104,102,99.5% (inactive),99.5% (inactive),101% (inactive),100,100
CCOC(=O)CS(=O)(=O)c1nc(-c2ccccc2)cc(C(F)(F)F)n1,101% (inactive),105,96.2,204% (active),192,206,130% (inactive),110% (inactive),110% (inactive),110,101
COc1ccc(N(CC(=O)N/N=C/c2cc(OC)ccc2OC)S(=O)(=O)c2ccccc2)cc1,96% (inactive),97.4,86.9,92.8% (inactive),96,92.9,96.2% (inactive),99.1% (inactive),99.7% (inactive),101,99.7
Cc1cccc(NC(=O)/C(C#N)=C/c2ccccc2Cl)n1,91.2% (inactive),91,86.6,147% (inactive),133,145,153% (inactive),109% (inactive),112% (inactive),117,103
O=C1ON=C(c2ccccc2)/C1=C\c1ccco1,101% (inactive),90.8,87,168% (active),143,165,124% (inactive),93.2% (inactive),82.2% (inactive),89.9,70.8
Cc1ccc(SC(=O)c2c(C)noc2-c2cc(C)on2)cc1,103% (inactive),102,104,120% (inactive),120,121,126% (inactive),107% (inactive),124% (inactive),124,121
